Most compounds without a hit are left out; they make up all but 2.1% or so of the library.
XiGFP reactiv: reactivates the inactive X chromosome in mouse fibroblasts; AID 743238; actives 0.055% (n = 360,000); XiGFP mouse fibroblasts, % GFP-positive cells imaging, 3 d; cells co-treated with 5-aza-dC sensitizer; scaled so ellipticine positive control = 100%; activation, % at 7.58 µM;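 active = mean normalized replicate activation at least 10% and every replicate at or above 10%; inconclusive = only one of the two criteria met; inactive = mean below 10% and not all replicates reach 10%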;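 also: 0% = median of on-plate neutral control wells and 100% = ellipticine 6 µM median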
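assay system = SV40-immortalized XiGFP fibroblast cells, line 68-5-11 | buffer or medium = DMEM plus 5-aza-dC sensitizer | doses = single-point pinned compound dosing | times = 3-day compound exposure, then 15 min fixation at room temperature | benchmarks = positive control ellipticine, 6 µM final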
C2C12 statin: suppression of simvastatin myotoxicity | C2C12 myotubes + simvastatin, ATP luminescence, 48 h; scaled: DMSO 0, geranylgeraniol control 100 | rescue of ATP level, % at 7.49 µM | actives 0.78% (n = 330,000);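 active = mean ATP rescue above about 67%, or every replicate alone reaching that limit, limit read from the data, passing the limit was not always enough; inconclusive = no clear call, values can overlap the other calls; inactive = mean under the limit and some replicate under it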;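 also: myotubes were challenged with 10 µM simvastatin during compound exposure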
DENV2 CPE rescue: protects cells from dengue virus 2 cytopathic effect; DENV2-infected cells, cytopathic effect rescue, plate reader; CPE inhibition, % at 9.99 µM; actives 1.7% (n = 350,000); AID 651640; in the data active = CPE inhibition above about 20%, passing the limit was not always enough; inconclusive = no clear call, values can overlap the other calls; tested in BHK-21 cells;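 also: 0% = median of neutral control wells and 100% = median of positive control wells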
Cneo AK release: causes C. neoformans cell lysis; adenylate kinase release luminescence, 4 h; normalised: neutral wells 0, clomiphene wells 100; actives 0.2% (n = 360,000); lysis activity, % at 15 µM;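 active = mean lysis activity across replicates of at least 80%, whatever share of replicates individually reach that level; inactive = mean lysis activity below 80%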
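Assay system: C. neoformans cells. Amount: yeast cell density of 5 × 10^6 cells/mL. Technique: AK luminescence. Buffer or medium: YPD. Times: static 4 h at 37 °C with compound, 1 h detection. Dosing: single-point compound dose. Read-out: lysis from increased AK signal.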
An asterisk follows results filed as active; ? = inconclusive; . = no result shown; ! = not active in a repeat.

SMILES	XiGFP reactiv	C2C12 statin	DENV2 CPE rescue	Cneo AK release
c1ccc(CSc2nnc(-c3ccccn3)n2-c2ccccc2)cc1	.	107*	.	-4
C[C@H]1CN([C@@H](C)CO)C(=O)Cc2cc(NS(=O)(=O)c3ccc(F)cc3)ccc2O[C@@H]1CN(C)S(=O)(=O)c1ccc(F)cc1	0	-1	-11	98*
Cc1noc(C)c1NC(=O)N1C[C@H](O)COC[C@@H]2O[C@H](CC(=O)N[C@@H]3CCN(Cc4ccccc4)C3)CC[C@H]21	0	.	.	.
C[C@H](CO)N1C[C@H](C)[C@@H](CN(C)Cc2ccc(C(=O)O)cc2)Oc2c(NC(=O)Nc3ccccc3)cccc2C1=O	-1	-6	30*	-1
O=C(C[C@H]1CC[C@@H]2[C@H](COC[C@@H](O)CN2S(=O)(=O)c2ccc(Cl)cc2)O1)NCCN1CCCC1	0	1	-5	8
Cc1noc(C)c1S(=O)(=O)Nc1ccc2c(c1)CC(=O)N([C@H](C)CO)C[C@@H](C)[C@H](CN(C)S(=O)(=O)c1cccs1)O2	-1	9	1	0
C[C@H](NC(=O)C[C@@H]1C=C[C@@H](NC(=O)Nc2ccc3c(c2)OCO3)[C@H](CO)O1)c1ccccc1	0	3	-3	19
C=CCN1C(=O)[C@]2(O[C@H](CCO)[C@@H]([Si](C)(C)c3ccc(OC)cc3)[C@@H]2C)c2cc(NC(=O)[C@H](C)O)ccc21	.	.	42*	3
CC=Cc1ccc2n(c1=O)C[C@H]1[C@H](CO)[C@@H](C(=O)N3CCc4ccccc4C3)N(C)[C@@H]21 (mixture of isomers)	1	.	-4	.
COCC(=O)N(C)C[C@@H]1Oc2ncc(C#CCC3CCCC3)cc2C(=O)N([C@H](C)CO)C[C@H]1C	-1	9	-11	87*
Cc1cc(C(=O)Nc2ccc3c(c2)C(=O)N(C)[C@@H]2CC[C@@H](CC(=O)NCc4ccc(-c5ccccc5)cc4)O[C@H]2CO3)no1	0	36	-2	52
CCC(=O)Nc1ccc2c(c1)C(=O)N(C)C[C@H](OC)[C@@H](C)CN(Cc1cccc(F)c1)[C@H](C)CO2	0	3	12	-3
Cc1cccc(-n2ncc3c(NCCc4ccc(S(N)(=O)=O)cc4)ncnc32)c1	0	105*	0	-2
C[C@@H]1CCCCO[C@H](CN(C)C(=O)c2ccncc2)[C@H](C)CN([C@H](C)CO)C(=O)c2cc(NC(=O)CCC(F)(F)F)ccc2O1	0	.	74*	82*
O=C(Nc1ccccc1C(=O)NC(Cc1c[nH]c2ccccc12)C(=O)O)c1ccco1 (stereo not given)	.	7	.	0
c1ccc(-c2ccncc2)nc1	0	0	79*	1
CCC(=O)Nc1ccc2c(c1)OC[C@H](C)N(C(=O)c1ccccn1)C[C@@H](C)[C@@H](OC)CN(C)C2=O	0	7	-8	-1
COc1ccccc1NC(=O)N1CC(=O)N2[C@@H](CO)[C@H](c3ccc(C#Cc4ccc(F)cc4)cc3)[C@@H]2C1	0	.	33*	.
C[C@@H]1CN([C@H](C)CO)S(=O)(=O)c2ccc(C#CCN(C)C)cc2O[C@H]1CN(C)C(=O)C1CCC1	-1	-4	-5	0
S=C(Nc1ccc(Cl)cc1)N(CCCN1CCOCC1)Cc1cccs1	0	0	8	4
Cn1cc([N+](=O)[O-])c(C(=O)Nc2ccc(C3CCCCC3)cc2)n1	0	.	9	.
CO[C@@H]1CN(C)C(=O)c2ccc(NC(=O)C3CC3)cc2OC[C@H](C)N(C)C[C@H]1C	0	3	13	-21
Cc1ccc(S(=O)(=O)N(C)C[C@H]2OCCCC[C@H](C)Oc3ccc(NS(=O)(=O)c4c(C)noc4C)cc3C(=O)N([C@@H](C)CO)C[C@H]2C)cc1	0	.	49*	0
CN(C)C(=O)[C@@]1(Cc2ccccc2CN=[N+]=[N-])COC(c2ccc(OCCCO)cc2)=N1	.	.	-2	55
O=C(Cc1ccncc1)Nc1ccc2c(c1)[C@H]1C[C@@H](CC(=O)NC3CCCC3)O[C@H](CO)[C@H]1O2	0	-1	-6	1
SMILES	XiGFP reactiv	C2C12 statin	DENV2 CPE rescue	Cneo AK release
COc1ccc(NC(=O)C(OC(=O)c2cnc(C)cn2)c2ccccc2)cc1Cl (stereo not given)	0	2	75*	.
Cc1ccc(-n2ncc(C(=O)N3CCc4ccccc4C3)c2NC(=O)c2ccco2)cc1C	.	77*	.	.
Cc1c(Cl)cccc1NC(=O)CC1Sc2ccccc2NC1=O (stereo not given)	0	5	1	-3
COc1cccc(C(=O)N(C)c2nnc(-c3ccncc3)s2)c1	.	82*	.	.
N#CC(Cc1ccccc1OC(F)F)c1nc2ccccc2[nH]1 (stereo not given)	0	.	25*	.
O=C(COC(=O)COc1ccccc1)Nc1ncc([N+](=O)[O-])s1	0	10	-2	.
N#C[C@@H]1[C@H](c2ccccc2)[C@@H](CO)N1C(=O)Cc1ccccc1	0	2	10	0
C[C@@H]1CN([C@H](C)CO)C(=O)Cc2cc(N(C)C)ccc2O[C@H]1CN(C)Cc1ccc(C(F)(F)F)cc1	-1	52	-8	-1
C[C@H](CO)N1C[C@H](C)[C@@H](CN(C)Cc2ccc(C(=O)O)cc2)Oc2c(NC(=O)Cc3ccccc3)cccc2C1=O	1	-2	53*	3
COc1ccccc1Oc1ccc2c(c1)C(=O)N(CC(=O)O)C2=O	.	13	.	0
Cc1noc(C)c1NC(=O)N(C)C[C@H]1Oc2c(NC(=O)Nc3ccc4c(c3)OCO4)cccc2C(=O)N([C@H](C)CO)C[C@@H]1C	0	83*!	6	1
C[C@@H]1CN([C@@H](C)CO)S(=O)(=O)c2ccc(-c3cncnc3)cc2O[C@H]1CN(C)C(=O)Cc1ccccc1	-1	-24	9	-4
O=C(C[C@@H]1CC[C@H]2[C@@H](COC[C@@H](O)CN2Cc2cccc(C(F)(F)F)c2)O1)NCCc1ccccc1	0	25	26*	0
CCN1C(=O)NC2=C(C(=O)c3ccccc32)C1c1ccccc1F (stereo not given)	.	120*	.	0
CCCN1C[C@@H](C)[C@@H](OC)CN(C)C(=O)c2ccc(NC(=O)c3ccccc3F)cc2OC[C@@H]1C	0	-1	-1	-2
CN(CC(=O)Nc1ccc(F)cc1)C(=O)CCc1nc2sc3c(c2c(=O)[nH]1)CCCC3	0	9	19	-1
O=C(/C=C/c1cccc2ccccc12)NCCC1=CCCCC1	.	82*	.	1
COc1ccc2c3c(n(C)c2c1)[C@@H](CO)N(C(=O)Nc1ccc(F)cc1)CC31CCN(C(=O)Cc2ccncc2)CC1	0	.	40*	.
Cc1ccc(S(=O)(=O)Nc2ccc3c(c2)C(=O)N([C@H](C)CO)C[C@H](C)[C@@H](CN(C)S(C)(=O)=O)OCCCC[C@H](C)O3)cc1	0	.	57*	-1
CS(=O)(=O)N1[C@H](C(=O)NC2CCC2)[C@@H](CO)[C@@H]2Cn3c(ccc(-c4cccc(F)c4)c3=O)[C@@H]21	0	.	-5	.
Cc1ccc(Cn2c(=O)c3c(nc4n3CCCN4Cc3ccccc3)n(C)c2=O)cc1	.	14	.	-4

Screening data deposited in PubChem BioAssay by Broad Institute.
